Screens from PubChem BioAssay.
The list is not random: actives were taken first. Their share in the collection is about 2.6%.
UCH37 DUB inh: inhibitors of human UCH37 deubiquitinase, primary screen, biochemical, Ub-AMC cleavage, fluorescence; Ubiquitin carboxyl-terminal hydrolase isozyme L5 (Homo sapiens), Q9Y5K5; purified proteasome/UCH37; inhibition, % (no concentration beside the values); hit rate 0.33% among 330,000; AID 588478, 2011;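 active means mean inhibition over replicate wells above about 20%, limit read from the data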;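 further: 0% = compound-free wells with enzyme and 100% = wells lacking proteasome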
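Assay system: Proteasome-bound UCH37. Buffer or medium: pH 7.4 Tris-HCl (50 mM) with ovalbumin, ATP-MgCl2, DTT. Incubation: 30 min preincubation with enzyme, 25 min cleavage at room temperature. Measured by: fluorescence, ex 355 nm, em 460 nm. Read-out basis: percent inhibition. Control set: wells without proteasome as full block, compound-free enzyme plus substrate as uninhibited.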
SENP7 block: SENP7 protease inhibitors, primary screen, biochemical, luminescence, uHTS; AID 434973, 2010; Sentrin-specific protease 7 (Homo sapiens), Q9BQF6; hit rate 1.5% among 330,000; inhibition, % at 5 µM; recombinant SENP7, Z-RLRGG-aminoluciferin luminescence, 40 min;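 active means inhibition above about 50% at the single test dose, limit read from the data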;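 further: plate controls were DMSO with enzyme for no effect and no enzyme buffer wells for full effect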
Target sequence (Q9BQF6 706-1050 limits assumed): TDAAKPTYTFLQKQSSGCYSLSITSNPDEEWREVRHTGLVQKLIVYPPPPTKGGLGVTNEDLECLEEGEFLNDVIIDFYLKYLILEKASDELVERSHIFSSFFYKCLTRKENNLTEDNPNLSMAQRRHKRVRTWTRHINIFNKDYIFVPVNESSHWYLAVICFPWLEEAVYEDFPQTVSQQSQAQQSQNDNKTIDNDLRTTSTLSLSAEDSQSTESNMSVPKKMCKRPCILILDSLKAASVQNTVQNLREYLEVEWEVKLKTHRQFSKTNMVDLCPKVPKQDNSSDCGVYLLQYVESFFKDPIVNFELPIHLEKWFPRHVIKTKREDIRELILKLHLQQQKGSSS
SENP6 block: SENP6 protease inhibitors, primary screen, biochemical, luminescence, uHTS. AID 2599, 2010. hit rate 1.8% among 330,000. Recombinant SENP6 catalytic domain, aminoluciferin luminescence. inhibition, % at 10 µM. Sentrin-specific protease 6 (Homo sapiens), Q9GZR1;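 active means inhibition above about 50% at the single tested dose, limit read from the data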;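 further: plate controls were DMSO wells with enzyme for no effect and DMSO wells lacking enzyme for full effect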
SENP8 block-1: human SENP8 protease inhibitors, primary screen, biochemical, fluorescence, Nedd8 protein substrate, uHTS. hit rate 0.64% among 360,000. Sentrin-specific protease 8 (Homo sapiens), Q96LD8. recombinant SENP8. inhibition, % at 20 µM. AID 602440, 2012; in the data active means inhibition mostly above about 40%, no sharp cut-off; inactive means mostly below about 27%
Target sequence (Q96LD8 whole entry, looked up): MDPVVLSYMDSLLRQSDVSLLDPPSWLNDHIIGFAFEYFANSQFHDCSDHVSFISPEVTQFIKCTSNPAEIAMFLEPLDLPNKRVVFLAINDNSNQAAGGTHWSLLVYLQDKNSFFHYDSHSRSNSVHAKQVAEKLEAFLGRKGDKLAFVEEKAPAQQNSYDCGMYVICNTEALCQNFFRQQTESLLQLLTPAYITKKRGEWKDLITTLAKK
SENP1 inh: human SENP1 catalytic domain inhibitors, primary screen, biochemical, FRET, uHTS; hit rate 0.21% among 360,000; inhibition, % at 10 µM; AID 624204, 2012; recombinant SENP1 catalytic domain, CyPet-SUMO1-YPet FRET cleavage;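 active means inhibition at least 30% at 10 µM, raw YFP signal under a set limit, fluorescence ratio 0.5 to 1.5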;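 further: 0% = enzyme with DMSO and 100% = no enzyme wells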
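Assay system – human recombinant His6-tagged SENP1 catalytic domain enzyme · Input – SENP1 enzyme, 20 pM final · Buffer or medium – Tris pH 8 buffer plus EDTA, NaCl, BME, BSA, NP40, catalase · Schedule – 50 min reaction at room temperature · Technique – FRET read of cyan and yellow fluorescence · Control set – no-enzyme wells low, DMSO-plus-enzyme wells high control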
SENP8 block-2: SENP8 protease inhibitors, primary screen, biochemical, luminescence | Sentrin-specific protease 8 (Homo sapiens), Q96LD8 | purified SENP8, Z-RLRGG-aminoluciferin cleavage | inhibition, % at 10 µM | hit rate 1.2% among 330,000 | AID 2540, 2010; in the data active means inhibition above about 50%
SENP8 confirm: SENP8 protease inhibitors, retest, confirmation, biochemical, luminescence, single concentration | shares compounds with SENP7 block | Recombinant SENP8, Z-RLRGG-aminoluciferin luminescence, 60 min | inhibition, % at 12.5 µM | hit rate 40% among 6,200 | AID 488912, 2010;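 active means mean inhibition across replicates above about 50%, limit read from the data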
SENP6 confirm: SENP6 protease inhibitors, confirmation, biochemical, luminescence, single concentration. AID 488915, 2010. recombinant SENP6, Z-RLRGG-aminoluciferin luminescence. hit rate 58% among 6,200. inhibition, % at 12.5 µM. shares compounds with SENP7 block
SENP7 confirm: SENP7 protease inhibitors, retest, confirmation, biochemical, luminescence, single concentration; shares compounds with SENP7 block; recombinant SENP7, Z-RLRGG-aminoluciferin luminescence, 40 min; inhibition, % at 12.5 µM; hit rate 69% among 6,200; AID 488917, 2010
Casp3 select: caspase-3 protease inhibitors, confirmation, selectivity assay for SENP inhibitor project, biochemical, single concentration. shares compounds with SENP7 block. purified caspase-3, Z-DEVD-aminoluciferin luminescence, 60 min. inhibition, % at 12.5 µM. hit rate 60% among 6,200;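 active means mean inhibition above about 50%, limit read from the data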;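 further: plate controls were enzyme with DMSO for no effect and wells without caspase-3 for full effect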
SENP luc ctr: luminescence interference (SENP counter-screen); shares compounds with SENP7 block; Pre-incubated SENP8/Z-RLRGG-aminoluciferin, luciferase luminescence interference; inhibition, % at 12.5 µM; hit rate 39% among 6,200; AID 488919;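 active means mean inhibition above about 50% when retested at one dose, limit read from the data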;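 further: plate controls were DMSO wells with completed reaction for no effect and substrate without enzyme for full effect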
An asterisk follows results filed as active.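 How the source made its calls, unless noted: active means mean inhibition above about 50% in the one-dose retest (limit read from the data); inactive means the rest.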

For C/C(C=NNC(=O)c1ccco1)=C\c1ccccc1 the results were UCH37 DUB inh 6.5.
Fc1ccc(COc2ccc(C(=S)N3CCCC3)cc2)cc1 was read as UCH37 DUB inh 4.9, SENP7 block 40.0, SENP6 block 62.2*, SENP8 block-1 11.8, SENP1 inh 1.2, SENP8 block-2 38.0, SENP8 confirm 60.1*, SENP6 confirm 54.2*, SENP7 confirm 75.5*, Casp3 select 46.0 and SENP luc ctr 28.1.
For CCC(C)c1ccc(OCc2ccc(C(=O)O)o2)cc1 (centres undefined) the results were UCH37 DUB inh -1.6, SENP7 block 79.8*, SENP6 block 95.5*, SENP8 block-1 13.5, SENP1 inh 2.2, SENP8 block-2 94.2*, SENP8 confirm 3.1, SENP6 confirm 98.3*, SENP7 confirm 102.3*, Casp3 select 47.8 and SENP luc ctr 97.5*.
`CCOc1ccc2ccccc2c1C=Nn1cncn1` gave UCH37 DUB inh 7.3.
`CN(C)CCCN(C(=O)c1ccc2c(c1)OCCO2)c1nc2cc3c(cc2s1)OCO3` gave UCH37 DUB inh 3.3, SENP7 block 9.0, SENP6 block -12.2, SENP8 block-1 10.1, SENP1 inh 1.8 and SENP8 block-2 1.8.
Screening CC(=O)N1N=C(c2ccc(C)cc2)OC1c1ccc(C(C)C)cc1 (centres undefined) returned UCH37 DUB inh 3.1, SENP7 block 66.4*, SENP6 block 65.7*, SENP8 block-1 4.6, SENP1 inh 0.9, SENP8 block-2 -2.8, SENP8 confirm 7.2, SENP6 confirm 11.3, SENP7 confirm 31.7, Casp3 select 26.7 and SENP luc ctr 21.2.
COc1cc(C(=O)NCCN2C(=O)S/C(=C\c3cccs3)C2=O)cc(OC)c1OC was read as UCH37 DUB inh 8.1, SENP7 block 64.1*, SENP6 block 11.6, SENP8 block-1 6.3, SENP1 inh -0.2, SENP8 block-2 55.6*, SENP8 confirm 2.4, SENP6 confirm 4.5, SENP7 confirm 8.8, Casp3 select 6.0 and SENP luc ctr -0.5.
Screening C(=NN=Cc1ccccn1)c1ccccn1 returned UCH37 DUB inh 1.4.
Screening Cc1ccccc1NC(=O)c1cc2ccccn2n1 returned UCH37 DUB inh 4.5, SENP7 block 66.8*, SENP6 block -4.8, SENP8 block-1 -0.3, SENP1 inh -0.8, SENP8 block-2 61.7*, SENP8 confirm 71.9*, SENP6 confirm 70.2*, SENP7 confirm 88.9*, Casp3 select 86.8* and SENP luc ctr 73.5*.
Screening Cc1ccc(/C=C/c2nc3ccccc3s2)s1 returned UCH37 DUB inh -13.2, SENP7 block 9.6, SENP6 block 91.6*, SENP8 block-1 -114.3, SENP1 inh -1.7, SENP8 block-2 85.7*, SENP8 confirm 97.4*, SENP6 confirm 100.1*, SENP7 confirm 103.2*, Casp3 select 95.2* and SENP luc ctr 78.0*.
For COc1cc(C=NNC(=O)C(=O)NCc2ccco2)cc(Br)c1O the results were UCH37 DUB inh 8.8.
O=C(Nc1cccc(C(=O)O)c1)Nc1ccccc1Cl was read as UCH37 DUB inh 3.3, SENP7 block 96.7*, SENP6 block 95.0*, SENP8 block-1 -2.9, SENP1 inh 0.6, SENP8 block-2 93.4*, SENP8 confirm 97.7*, SENP6 confirm 98.1*, SENP7 confirm 102.8*, Casp3 select 95.6* and SENP luc ctr 75.4*.
CC(=O)c1cccc(NC(=O)c2ccc(CN3CCc4ccccc4C3)cc2)c1 was read as UCH37 DUB inh 2.2, SENP7 block -0.8, SENP6 block 11.7, SENP8 block-1 22.0, SENP1 inh 1.6 and SENP8 block-2 8.5.
Screening O=C(NC1CCCCC1)c1n[nH]c2c1CCCCC2 returned SENP7 block 89.7*, SENP6 block 89.5*, SENP8 block-1 11.5, SENP1 inh 1.7, SENP8 block-2 83.9*, SENP8 confirm 85.7*, SENP6 confirm 85.8*, SENP7 confirm 97.4*, Casp3 select 93.9* and SENP luc ctr 73.3*.
Screening Cc1cc(C(=O)COC(=O)c2ccc[nH]c2=O)c(C)n1C1CC1 returned UCH37 DUB inh 3.4, SENP7 block -3.2, SENP6 block -35.3, SENP8 block-1 5.0, SENP1 inh 0.1 and SENP8 block-2 -4.1.
Screening Cc1cccc(/C=N/Nc2ccc3ccccc3n2)c1 returned SENP7 block 5.2, SENP6 block 91.9*, SENP8 block-1 -406.8, SENP1 inh 1.7, SENP8 block-2 96.1*, SENP8 confirm -5.6, SENP6 confirm 100.7*, SENP7 confirm 104.0*, Casp3 select 98.2* and SENP luc ctr 75.2*.
For Oc1ccc(-c2csc(Nc3ncccn3)n2)cc1O the results were UCH37 DUB inh 4.6, SENP8 block-1 22.6 and SENP1 inh 3.0.
For COc1cc(C=NNC(=O)c2ccccc2Cl)ccc1Oc1ccc([N+](=O)[O-])cn1 the results were UCH37 DUB inh 1.4.
